{"source": "paper PMC5743405", "about": "(International Journal of Oncology, 2017)", "key": {"DRD2L": {"system": "DRD2L", "assay": "PathHunter β-arrestin", "format": "cell-based", "settings": "antagonist mode, 6 μM", "method_in_brief": "(§1)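 Engineered cells express the receptor fused to one β-galactosidase fragment (ED) and β-arrestin fused to the complementing fragment (EA). Receptor activation recruits β-arrestin, which restores enzyme activity, and this is read by chemiluminescence (RLU). Agonist % activity is 100% × (test − vehicle)/(maximal control ligand − vehicle). Antagonist mode is challenged with an EC80 control agonist, and % inhibition is 100% × (1 − (test − vehicle)/(EC80 − vehicle)). Hits require >30% activity or >35% inhibition, plus a 3×SD RLU margin.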"}, "SSTR1": {"system": "SSTR1", "assay": "PathHunter β-arrestin", "format": "cell-based", "settings": "agonist mode, 6 μM"}, "CRTH2": {"system": "CRTH2", "assay": "PathHunter β-arrestin", "format": "cell-based", "settings": "antagonist mode, 6 μM", "method_in_brief": "as §1"}, "NPSR1B": {"system": "NPSR1B", "assay": "PathHunter β-arrestin", "format": "cell-based", "settings": "agonist mode, 6 μM", "method_in_brief": "(§2)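 Vendor-run (DiscoveRx) PathHunter enzyme fragment complementation. β-Arrestin carries the EA fragment and the receptor carries ED; recruitment restores β-gal activity, read by chemiluminescence (RLU). Agonist % activity = vehicle-subtracted RLU relative to max control ligand (gpcrMAX) or to vehicle (orphanMAX). Antagonist % inhibition = 100% × (1 − vehicle-subtracted sample RLU / vehicle-subtracted EC80 agonist control RLU).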"}, "PTGER4": {"system": "PTGER4", "assay": "PathHunter β-arrestin", "format": "cell-based", "settings": "6 μM", "method_in_brief": "(§3)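 β-Arrestin recruitment to GPCR read by β-galactosidase fragment complementation and chemiluminescence. Agonist: % = 100 × (test − vehicle)/(max control ligand − vehicle), hit at >30% and RLU > baseline + 3 SD. Antagonist, against EC80 agonist: % inhibition = 100 × (1 − (test − vehicle)/(EC80 − vehicle)), hit at >35% and RLU < EC80 − 3 SD.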"}, "P2RY11": {"system": "P2RY11", "assay": "PathHunter β-arrestin", "format": "cell-based", "settings": "6 μM", "method_in_brief": "as §3"}, "NPBWR2": {"system": "NPBWR2", "assay": "PathHunter β-arrestin", "format": "cell-based", "settings": "6 μM", "method_in_brief": "as §2"}, "HRH3": {"system": "HRH3", "assay": "PathHunter β-arrestin", "format": "cell-based", "settings": "6 μM", "method_in_brief": "as §2"}, "CALCRL-RAMP2": {"system": "CALCRL-RAMP2", "assay": "PathHunter β-arrestin", "format": "cell-based", "settings": "6 μM", "method_in_brief": "(§4)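 β-Arrestin recruitment assay: the enzyme acceptor is fused to β-arrestin and the ED fragment to the GPCR. Recruitment restores β-galactosidase, read by chemiluminescence. % activity = 100% × (test − vehicle)/(max control ligand − vehicle). % inhibition = 100% × (1 − (test − vehicle)/(EC80 control − vehicle)). An agonist hit needs >30% activity and RLU > baseline + 3×SD. An antagonist hit needs >35% inhibition and RLU < EC80 RLU − 3×SD.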"}, "MCHR1": {"system": "MCHR1", "assay": "PathHunter β-arrestin", "format": "cell-based", "settings": "6 μM", "method_in_brief": "as §2"}, "MRGPRX2": {"system": "MRGPRX2", "assay": "PathHunter β-arrestin", "format": "cell-based", "settings": "antagonist mode, 6 μM", "method_in_brief": "as §2"}, "TLR10": {"system": "TLR10", "assay": "western blot, JJ012 cells", "format": "cell-based, human", "settings": "vs untreated control, overnight incubation"}, "GPCR receptors [1]": {"system": "GPCR receptors", "assay": "PathHunter β-arrestin gpcrMAX panel, agonist mode", "format": "cell-based", "settings": "summary of Table I", "method_in_brief": "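β-Arrestin fused to the EA fragment and GPCR fused to the ED fragment; recruitment restores β-galactosidase, read by chemiluminescence. % agonist = 100 × (mean test − mean vehicle)/(mean max control ligand − mean vehicle). Hit requires >30% activity and mean RLU above baseline + 3 × baseline SD.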"}, "GPCR receptors [2]": {"system": "GPCR receptors", "assay": "PathHunter β-arrestin gpcrMAX panel, antagonist mode", "format": "cell-based", "settings": "summary of Table II", "method_in_brief": "(§5)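 GPCR-ED fusion and β-arrestin-EA fusion; arrestin recruitment restores β-galactosidase, read by chemiluminescence. Antagonist mode uses EC80 agonist challenge. % inhibition = 100 × (1 − (test − vehicle RLU)/(EC80 control − vehicle RLU)). Hit requires >35% inhibition and mean RLU below EC80 RLU − 3 × EC80 SD.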"}, "OPRD1": {"system": "OPRD1", "assay": "PathHunter β-arrestin", "format": "cell-based", "settings": "antagonist mode, 6 μM", "method_in_brief": "as §5"}, "ADRA1B": {"system": "ADRA1B", "assay": "PathHunter β-arrestin", "format": "cell-based", "settings": "agonist mode, 6 μM", "method_in_brief": "as §4"}, "CX3CR1": {"system": "CX3CR1", "assay": "PathHunter β-arrestin", "format": "cell-based", "settings": "6 μM", "method_in_brief": "as §1"}, "GPR109A": {"system": "GPR109A", "assay": "PathHunter β-arrestin", "format": "cell-based", "settings": "antagonist mode, 6 μM", "method_in_brief": "as §2"}, "AVPR1A": {"system": "AVPR1A", "assay": "PathHunter β-arrestin", "format": "cell-based", "settings": "antagonist mode, 6 μM", "method_in_brief": "as §4"}, "DRD4": {"system": "DRD4", "assay": "PathHunter β-arrestin", "format": "cell-based", "settings": "6 μM", "method_in_brief": "as §1"}, "OPRL1": {"system": "OPRL1", "assay": "PathHunter β-arrestin", "format": "cell-based", "settings": "antagonist mode, 6 μM", "method_in_brief": "as §5"}, "HTR2A": {"system": "HTR2A", "assay": "PathHunter β-arrestin", "format": "cell-based", "settings": "6 μM", "method_in_brief": "as §2"}, "CALCRL-RAMP3": {"system": "CALCRL-RAMP3", "assay": "PathHunter β-arrestin", "format": "cell-based", "settings": "antagonist mode, 6 μM", "method_in_brief": "as §4"}, "PTGIR": {"system": "PTGIR", "assay": "PathHunter β-arrestin", "format": "cell-based", "settings": "6 μM", "method_in_brief": "as §3"}, "MC4R": {"system": "MC4R", "assay": "PathHunter β-arrestin", "format": "cell-based", "settings": "6 μM", "method_in_brief": "as §2"}, "C5L2": {"system": "C5L2", "assay": "PathHunter β-arrestin", "format": "cell-based", "settings": "antagonist mode, 6 μM", "method_in_brief": "as §4"}, "TLR6": {"system": "TLR6", "assay": "western blot, JJ012 cells", "format": "cell-based, human", "settings": "vs untreated control, overnight incubation"}, "NPFFR1": {"system": "NPFFR1", "assay": "PathHunter β-arrestin", "format": "cell-based", "settings": "6 μM", "method_in_brief": "as §2"}, "AVPR1B": {"system": "AVPR1B", "assay": "PathHunter β-arrestin", "format": "cell-based", "settings": "antagonist mode, 6 μM", "method_in_brief": "as §4"}, "SSTR5": {"system": "SSTR5", "assay": "PathHunter β-arrestin", "format": "cell-based", "settings": "agonist mode, 6 μM"}, "PTHR1": {"system": "PTHR1", "assay": "PathHunter β-arrestin", "format": "cell-based", "settings": "6 μM", "method_in_brief": "as §3"}, "HRH4": {"system": "HRH4", "assay": "PathHunter β-arrestin", "format": "cell-based", "settings": "antagonist mode, 6 μM", "method_in_brief": "as §2"}, "ADRB1": {"system": "ADRB1", "assay": "PathHunter β-arrestin", "format": "cell-based", "settings": "6 μM", "method_in_brief": "as §4"}}}
{"substance": "Proline rich polypeptide 1 [PRP-1]", "values": [{"measurement": "% Inhibition", "setting": "DRD2L", "value": 2, "unit": "%"}, {"measurement": "% Activity", "setting": "SSTR1", "value": "−3", "unit": "%"}, {"measurement": "% Inhibition", "setting": "CRTH2", "value": "−8", "unit": "%"}, {"measurement": "% Activity", "setting": "NPSR1B", "value": 2, "unit": "%"}, {"measurement": "% Activity", "setting": "PTGER4; agonist mode", "value": 1, "unit": "%"}, {"measurement": "% Inhibition", "setting": "PTGER4; antagonist mode", "value": 4, "unit": "%"}, {"measurement": "% Activity", "setting": "P2RY11; agonist mode", "value": 1, "unit": "%"}, {"measurement": "% Inhibition", "setting": "P2RY11; antagonist mode", "value": "−12", "unit": "%"}, {"measurement": "% Activity", "setting": "NPBWR2; agonist mode", "value": 1, "unit": "%"}, {"measurement": "% Inhibition", "setting": "NPBWR2; antagonist mode", "value": "−3", "unit": "%"}, {"measurement": "% Activity", "setting": "HRH3; agonist mode", "value": 2, "unit": "%"}, {"measurement": "% Inhibition", "setting": "HRH3; antagonist mode", "value": "−6", "unit": "%"}, {"measurement": "% Activity", "setting": "CALCRL-RAMP2; agonist mode", "value": 1, "unit": "%"}, {"measurement": "% Inhibition", "setting": "CALCRL-RAMP2; antagonist mode", "value": "−1", "unit": "%"}, {"measurement": "% Activity", "setting": "MCHR1; agonist mode", "value": 1, "unit": "%"}, {"measurement": "% Inhibition", "setting": "MCHR1; antagonist mode", "value": "−4", "unit": "%"}, {"measurement": "% Inhibition", "setting": "MRGPRX2", "value": "−8", "unit": "%"}, {"measurement": "protein expression", "setting": "TLR10", "value": "no indication of PRP-1 effect"}, {"measurement": "GPCR coupling, agonist mode", "setting": "GPCR receptors [1]", "value": "no indication that PRP-1 was G protein coupled"}, {"measurement": "GPCR coupling, antagonist mode", "setting": "GPCR receptors [2]", "value": "no indication that PRP-1 was G protein coupled"}, {"measurement": "% Inhibition", "setting": "OPRD1", "value": "−2", "unit": "%"}, {"measurement": "% Activity", "setting": "ADRA1B", "value": 1, "unit": "%"}, {"measurement": "% Activity", "setting": "CX3CR1; agonist mode", "value": 1, "unit": "%"}, {"measurement": "% Inhibition", "setting": "CX3CR1; antagonist mode", "value": 2, "unit": "%"}, {"measurement": "% Inhibition", "setting": "GPR109A", "value": "−4", "unit": "%"}, {"measurement": "% Inhibition", "setting": "AVPR1A", "value": "−1", "unit": "%"}, {"measurement": "% Activity", "setting": "DRD4; agonist mode", "value": 3, "unit": "%"}, {"measurement": "% Inhibition", "setting": "DRD4; antagonist mode", "value": "−2", "unit": "%"}, {"measurement": "% Inhibition", "setting": "OPRL1", "value": "−7", "unit": "%"}, {"measurement": "% Activity", "setting": "HTR2A; agonist mode", "value": 1, "unit": "%"}, {"measurement": "% Inhibition", "setting": "HTR2A; antagonist mode", "value": "−5", "unit": "%"}, {"measurement": "% Inhibition", "setting": "CALCRL-RAMP3", "value": 1, "unit": "%"}, {"measurement": "% Activity", "setting": "PTGIR; agonist mode", "value": 1, "unit": "%"}, {"measurement": "% Inhibition", "setting": "PTGIR; antagonist mode", "value": "−2", "unit": "%"}, {"measurement": "% Activity", "setting": "MC4R; agonist mode", "value": "−1", "unit": "%"}, {"measurement": "% Inhibition", "setting": "MC4R; antagonist mode", "value": "−6", "unit": "%"}, {"measurement": "% Inhibition", "setting": "C5L2", "value": "−5", "unit": "%"}, {"measurement": "protein expression", "setting": "TLR6", "value": "increased in dose-dependent manner"}, {"measurement": "% Activity", "setting": "NPFFR1; agonist mode", "value": 3, "unit": "%"}, {"measurement": "% Inhibition", "setting": "NPFFR1; antagonist mode", "value": "−3", "unit": "%"}, {"measurement": "% Inhibition", "setting": "AVPR1B", "value": "−2", "unit": "%"}, {"measurement": "% Activity", "setting": "SSTR5", "value": 1, "unit": "%"}, {"measurement": "% Activity", "setting": "PTHR1; agonist mode", "value": 1, "unit": "%"}, {"measurement": "% Inhibition", "setting": "PTHR1; antagonist mode", "value": "−2", "unit": "%"}, {"measurement": "% Inhibition", "setting": "HRH4", "value": "−9", "unit": "%"}, {"measurement": "% Activity", "setting": "ADRB1; agonist mode", "value": 1, "unit": "%"}, {"measurement": "% Inhibition", "setting": "ADRB1; antagonist mode", "value": "−5", "unit": "%"}]}
